These results are taken from ChEMBL document CHEMBL2203103, “Discovery of a novel series of benzimidazole derivatives as diacylglycerol acyltransferase inhibitors” (Bioorg Med Chem Lett, 2012).

Activity calls are given as the source filed them. The calls are words filed in the database; no cut-off is given here.

Data set [1] is filed under the species Mus musculus. In words: Antiobesity activity in high fat diet-induced obese mouse assessed as decrease in abdominal and epididymal fat (reference value: 5.34 +/- […]). The arrangement: scale not given: the % may be the effect or the level left. Type of data set: functional.
Data set [2] relates to Mus musculus. In words: Antiobesity activity in high fat diet-induced obese mouse assessed as inhibition of body weight gain at 10 mg/kg after 1 week (reference value: 35.2 +/- 1.57 g). The data set is classed as functional.
The test system of data set [3] is Mus musculus. Description: Antiobesity activity in high fat diet-induced obese mouse assessed as inhibition of body weight gain at 10 mg/kg after 2 weeks (reference value: 37.8 +/- 3.55 g). The data set is classed as functional.
For data set [4], the species on record is Mus musculus. Description: Antidyslipidemic activity in high fat diet-induced obese mouse assessed as decrease in blood LDL-cholesterol level (reference value: 119 +/- 14.3 mg/dl). Type of data set: functional.
Data set [5] has as its target T1, Diacylglycerol O-acyltransferase 1 (Homo sapiens) (UniProt O75907).
T1 sequence (whole entry): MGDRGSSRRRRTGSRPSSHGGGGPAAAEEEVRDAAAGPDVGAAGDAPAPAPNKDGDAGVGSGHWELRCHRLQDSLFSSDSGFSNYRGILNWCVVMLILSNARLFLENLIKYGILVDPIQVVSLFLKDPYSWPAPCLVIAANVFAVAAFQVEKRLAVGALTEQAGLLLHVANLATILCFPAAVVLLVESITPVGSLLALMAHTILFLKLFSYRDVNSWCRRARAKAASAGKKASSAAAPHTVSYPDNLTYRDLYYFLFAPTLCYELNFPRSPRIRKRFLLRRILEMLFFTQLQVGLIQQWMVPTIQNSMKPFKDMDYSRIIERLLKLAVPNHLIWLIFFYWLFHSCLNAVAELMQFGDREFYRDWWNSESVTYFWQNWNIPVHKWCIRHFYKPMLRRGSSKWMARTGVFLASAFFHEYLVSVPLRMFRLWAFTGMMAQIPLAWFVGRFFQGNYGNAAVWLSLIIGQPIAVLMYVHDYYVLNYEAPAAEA
In words: Residual DGAT activity in human HepG2 cells using [14C]acetate as substrate assessed as formation of [14C]-triglyceride at 3 uM by chromatographic analysis relative to control.

Data set [6] concerns Mus musculus. In words: Antiobesity activity in high fat diet-induced obese mouse assessed as inhibition of body weight gain at 10 mg/kg after 4 weeks (reference value: 49.9 +/- 1.24 g). Type of data set: functional.
The target of data set [7] is T2, Diacylglycerol O-acyltransferase 1 (Rattus norvegicus, UniProt Q9ERM3).
T2 sequence (Q9ERM3 whole entry): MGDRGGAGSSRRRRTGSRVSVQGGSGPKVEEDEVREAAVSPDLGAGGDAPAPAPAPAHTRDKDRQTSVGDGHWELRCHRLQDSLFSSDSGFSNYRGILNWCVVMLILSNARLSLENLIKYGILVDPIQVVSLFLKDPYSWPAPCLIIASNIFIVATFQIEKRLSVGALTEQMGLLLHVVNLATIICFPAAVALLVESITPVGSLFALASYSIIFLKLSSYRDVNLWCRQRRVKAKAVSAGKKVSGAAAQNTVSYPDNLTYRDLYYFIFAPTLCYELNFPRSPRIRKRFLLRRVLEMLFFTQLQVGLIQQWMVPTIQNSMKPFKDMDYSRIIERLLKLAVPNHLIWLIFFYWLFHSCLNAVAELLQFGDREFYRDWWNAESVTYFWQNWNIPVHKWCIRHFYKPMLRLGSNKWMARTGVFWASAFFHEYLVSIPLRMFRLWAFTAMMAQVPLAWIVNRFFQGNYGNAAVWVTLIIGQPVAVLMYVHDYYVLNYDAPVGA
In words: (§1) Inhibition of DGAT in rat liver microsomes. Further details: species or system Microsome. In a few lines: (§2)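 DGAT activity was measured in microsomes prepared from rat liver, using a modified version of Coleman's method. IC₅₀ values were determined.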
On the technique in general: Microsomes from liver hold many membrane-bound enzymes, among them those of drug oxidation.

The target of data set [8] is T1, Diacylglycerol O-acyltransferase 1 (Homo sapiens). Description: Residual DGAT activity in human HepG2 cells using [14C]acetate as substrate assessed as formation of [14C]-triglyceride at 10 uM by chromatographic analysis relative to control.
For data set [9], the system named is Mus musculus. In words: Antiobesity activity in high fat diet-induced obese mouse assessed as inhibition of body weight gain at 10 mg/kg after 3 weeks (reference value: 45.9 +/- 2.29 g). The data set is classed as functional.
For data set [10], the species on record is Mus musculus. Description: Antiobesity activity in high fat diet-induced obese mouse assessed as decrease in retroperitoneal fat (reference value: 1.41 +/- 0.29 %). The data set is classed as functional. The arrangement: scale not given: the % may be the effect or the level left. In a few lines:
(§3)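 In 6-week-old male diet-induced obese mice, HFD-fed and individually housed (23 °C ± 3 °C, 12-h light–dark, food and water ad libitum), total and retroperitoneal fat were weighed after 5 weeks of treatment. Values are given as (tissue weight/body weight) × 100 and compared with normal-diet and untreated HFD groups.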

Data set [11] concerns Mus musculus. In words: Antiobesity activity in high fat diet-induced obese mouse assessed as inhibition of body weight gain at 10 mg/kg after 5 weeks (reference value: 52.9 +/- 1.20 g). Type of data set: functional.
Data set [12] concerns HepG2. Description: Cytotoxicity against human HepG2 cells assessed as cell viability after 48 hrs by MTT assay. The data set is classed as cell-based. To be noted: hepg2, 48 h. In a few lines:
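HepG2 cells were kept in DMEM with 10% heat-inactivated FBS and 1% penicillin–streptomycin at 37 °C in 5% CO₂. Cells were seeded at 2 × 10⁴ per well, exposed to compound for 48 h, and viability was read by MTT as formazan absorbance at 560 nm.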
Background: Tetrazolium dyes change colour on reduction, which living cells bring about.

For data set [13], the species on record is Mus musculus. In words: Antidyslipidemic activity in high fat diet-induced obese mouse assessed as decrease in total blood cholesterol level (reference value: 160 +/- 13.9 mg/dl). The data set is classed as functional.
Data set [14] has as its target T1, Diacylglycerol O-acyltransferase 1 (Homo sapiens). In words: Residual DGAT activity in human HepG2 cells using [14C]glycerol as substrate assessed as formation of [14C]-triglyceride at 10 uM by chromatographic analysis relative to control.
The species entered for data set [15] is Mus musculus. Description: Antidyslipidemic activity in high fat diet-induced obese mouse assessed as decrease in total blood triglyceride level (reference value: 120 +/- 11.2 mg/dl). Type of data set: functional.
The species entered for data set [16] is Mus musculus. In words: Antiobesity activity in high fat diet-induced obese mouse assessed as decrease in total fat (reference value: 6.75 +/- 1.18 %). The data set is classed as functional. Further details: scale not given: the % may be the effect or the level left. In a few lines:
as §3

The species entered for data set [17] is Mus musculus. In words: Antidyslipidemic activity in high fat diet-induced obese mouse assessed as increase in blood HDL-cholesterol level (reference value: 17.4 +/- 2.15 mg/dl). Type of data set: functional.
Data set [18] addresses T1, Diacylglycerol O-acyltransferase 1 (Homo sapiens). Description: Residual DGAT activity in human HepG2 cells using [14C]glycerol as substrate assessed as formation of [14C]-triglyceride at 3 uM by chromatographic analysis relative to control.
In data set [19] the target is T3, Diacylglycerol O-acyltransferase 1 (Rattus norvegicus) (UniProt Q9ERM3).
T3 sequence (whole entry): T2 sequence (Q9ERM3 whole entry)
The data set is described as §1. To be noted: Microsome. In a few lines: as §2

The species entered for data set [20] is Mus musculus. In words: Antiobesity activity in high fat diet-induced obese mouse assessed as inhibition of body weight gain after 3 weeks (reference value: 45.9 +/- 2.29 g). The data set is classed as functional.
The species entered for data set [21] is Mus musculus. Description: Antiobesity activity in high fat diet-induced obese mouse assessed as inhibition of body weight gain after 4 weeks (reference value: 49.9 +/- 1.24 g). Type of data set: functional.
For data set [22], the species on record is Mus musculus. In words: Antiobesity activity in high fat diet-induced obese mouse assessed as inhibition of body weight gain after 1 week (reference value: 35.2 +/- 1.57 g). Type of data set: functional.
The species entered for data set [23] is Mus musculus. Description: Antiobesity activity in high fat diet-induced obese mouse assessed as inhibition of body weight gain after 2 weeks (reference value: 37.8 +/- 3.55 g). The data set is classed as functional.
The species named for data set [24] is Mus musculus. Description: Antiobesity activity in high fat diet-induced obese mouse assessed as inhibition of body weight gain after 5 weeks (reference value: 52.9 +/- 1.20 g). The data set is classed as functional.

On to `O=C(NCc1ccco1)c1ccc2[nH]c(COc3ccc(C45CC6CC(CC(C6)C4)C5)cc3)nc2c1`, for which the Activity was determined as 3.16% in [1]; 35.1 g in data set [2]; 38.9 g in data set [3]; 43.6 mg/dL in data set [4]; 42.3 g in [6]; 40.8 g in [9]. The Activity is 0.94% in data set [10]; 43.2 g in data set [11]; above 50 µM in data set [12]; 73.2 mg/dL in [13]; 41.8 mg/dL in data set [15]; 4.1% in data set [16]. Further, the Activity in data set [17] stood at 21.2 mg/dL. Also, the residual activity (as a rule, the activity still measured, relative to the control) was 80.9% in data set [5], 53% in data set [8], 45% in data set [14] and 69.5% in [18]. Further, inhibition in data set [7] was half-maximal at 4.4 µM (IC50).
`Cc1ccc(CNC(=O)c2ccc3nc(COc4ccc(C56CC7CC(CC(C7)C5)C6)cc4)[nH]c3c2)o1`: in data set [7], the IC50 (usually the midpoint of a concentration-inhibition curve) worked out at 11.4 µM.
In data set [7], `O=C(NCc1ccco1)c1ccc2nc(COc3ccccc3)[nH]c2c1` displayed a half-maximal inhibitory concentration (IC50) above 50 µM.
Molecule `O=C(NCc1ccco1)c1ccc2nc(COc3ccc(-c4ccccc4)cc3)[nH]c2c1` returned an IC50 in [7] above 50 µM.
`CC(C)(C)c1ccc(OCc2nc3cc(C(=O)NCc4ccco4)ccc3[nH]2)cc1` displayed an IC50 in data set [7] of 9 µM.
As to `Cc1ccoc1CNC(=O)c1ccc2nc(COc3ccc(C45CC6CC(CC(C6)C4)C5)cc3)[nH]c2c1`, half-maximal inhibition in data set [7] (IC50) required 25.4 µM.
In the case of `CC(C)NC(=O)c1ccc2nc(COc3ccc(C45CC6CC(CC(C6)C4)C5)cc3)[nH]c2c1`, the IC50 in data set [7] came out at 20 µM.
Still for that read-out and setting: as for `CC1(C)Oc2ncnc(N)c2N=C1c1ccc([C@H]2CC[C@H](CC(=O)O)CC2)cc1`, the figure is 3.1 µM; as for `CN(C)C(=O)c1ccc2nc(COc3ccc(C45CC6CC(CC(C6)C4)C5)cc3)[nH]c2c1`, above 50 µM.
As to `COc1cc(O)c(CC=C(C)C)c(O)c1C(=O)/C=C/c1ccc(O)cc1`, the inhibition entry in data set [19] was “Active”.
In data set [7], `O=C(NCc1ccccc1)c1ccc2nc(COc3ccc(C45CC6CC(CC(C6)C4)C5)cc3)[nH]c2c1` gave an IC50 above 50 µM.
Take `O=C(c1ccc2[nH]c(COc3ccc(C45CC6CC(CC(C6)C4)C5)cc3)nc2c1)N1CCCCC1`: inhibition in data set [7] was half-maximal at 27.5 µM (IC50).
`O=C(Nc1ccccc1)c1ccc2[nH]c(COc3ccc(C45CC6CC(CC(C6)C4)C5)cc3)nc2c1` showed a concentration for half-maximal inhibition (IC50) in data set [7] above 50 µM.
Molecule `O=C(NC[C@H]1CCCO1)c1ccc2nc(COc3ccc(C45CC6CC(CC(C6)C4)C5)cc3)[nH]c2c1` had a half-maximal inhibitory concentration (IC50) in [7] of 8.7 µM.
Same read-out and setting: as for `O=C(O)c1ccc2[nH]c(COc3ccc(C45CC6CC(CC(C6)C4)C5)cc3)nc2c1`, the figure is above 50 µM; as for `O=C(NCc1cccs1)c1ccc2[nH]c(COc3ccc(C45CC6CC(CC(C6)C4)C5)cc3)nc2c1`, above 50 µM; as for `NC(=O)c1ccc2nc(COc3ccc(C45CC6CC(CC(C6)C4)C5)cc3)[nH]c2c1`, above 50 µM.
Regarding `CCCCCCCCCCC[C@@H](C[C@@H]1OC(=O)[C@H]1CCCCCC)OC(=O)[C@H](CC(C)C)NC=O` [ORLISTAT], the Activity in [20] is 39.1 g; in [1], 2.45%; in [4], 20.5 mg/dL; in [10], 0.75%; in [21], 40 g; in [22], 33.6 g. The Activity in data set [23] amounted to 37.4 g; in data set [13] it was 53.8 mg/dL; in data set [24], 41.2 g; in data set [15] it was 40.8 mg/dL; in data set [16], 3.2%; in [17], 30.3 mg/dL.
On to `O=C(NCc1ccccn1)c1ccc2[nH]c(COc3ccc(C45CC6CC(CC(C6)C4)C5)cc3)nc2c1`, for which the midpoint of inhibition in data set [7], the IC50, lay at 20 µM.
The same measure, in the same setting: to `O=C(c1ccc2[nH]c(COc3ccc(C45CC6CC(CC(C6)C4)C5)cc3)nc2c1)N1CCCC1` belongs 11.3 µM; to `CC(C)c1cccc(C(C)C)c1NC(=O)c1ccc2nc(COc3ccc(C45CC6CC(CC(C6)C4)C5)cc3)[nH]c2c1`, above 50 µM; to `COC(=O)c1ccc2[nH]c(COc3ccc(C45CC6CC(CC(C6)C4)C5)cc3)nc2c1`, 23 µM.
For `O=C(NC[C@@H]1CCCO1)c1ccc2nc(COc3ccc(C45CC6CC(CC(C6)C4)C5)cc3)[nH]c2c1`, in [7], the half-maximal inhibitory concentration (IC50) was determined as 9.5 µM.
